These results are taken from PMC2705627 (Journal of immunology (Baltimore, Md. : 1950), 2008).

For assay [1], the target named is T1, mFPR1 (Mus musculus, UniProt P33766).
T1 sequence (P33766 1-364): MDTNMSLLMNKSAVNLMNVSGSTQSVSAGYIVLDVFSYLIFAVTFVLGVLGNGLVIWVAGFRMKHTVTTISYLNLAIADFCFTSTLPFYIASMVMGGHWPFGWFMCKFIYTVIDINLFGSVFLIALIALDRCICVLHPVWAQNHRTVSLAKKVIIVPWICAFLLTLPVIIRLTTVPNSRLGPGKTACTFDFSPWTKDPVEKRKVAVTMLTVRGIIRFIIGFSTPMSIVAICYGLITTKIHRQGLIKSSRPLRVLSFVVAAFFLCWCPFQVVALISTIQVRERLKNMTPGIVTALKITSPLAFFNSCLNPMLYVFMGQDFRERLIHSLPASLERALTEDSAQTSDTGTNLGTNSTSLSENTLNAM
Nature of the assay: Ca2+ mobilization in mFPR1-RBL cells. Format: cell-based.

The test system of a further assay is WT neutrophils. Briefly: Superoxide production, WT neutrophils. Format: cell-based, mouse (C57BL/6). Put shortly: (§1)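 Bone-marrow neutrophils from age- and gender-matched mfpr1-/- and WT C57BL/6 mice (8–10 wk), 5 × 10^6 cells/ml in HBSS with 0.5% BSA. Preincubated 5 min at 37°C with isoluminol, 40 U/ml HRP and 5 μM cytochalasin B. Chemiluminescence: 5 min basal, then every minute for 15 min after agonist. SOD controls; 200 ng/ml PMA time course. Peptide responses as area under curve over first 10 min; two experiments in triplicate.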

For assay [2], the system named is mfpr1^-/- neutrophils. Briefly: Superoxide production, mfpr1-/- neutrophils. Format: cell-based, mouse (mfpr1^-/-). In short, it runs like this:
as §1

For assay [3], the target named is T1, mFPR1. The settings on record: cited from earlier work.
Assay [4] concerns mouse neutrophils. Briefly: Ca2+ mobilization, mouse bone marrow neutrophils. Format: cell-based.
The subject of assay [5] is mouse neutrophils. Nature of the assay: Degranulation. Format: cell-based, mouse (C57BL/6). In short, it runs like this:
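WT C57BL/6 and mfpr1-/- bone-marrow neutrophils preincubated with 10 μM cytochalasin B in HBSS, 20 mM HEPES (pH 7.4), 0.1% BSA: 15 min on ice, then 15 min at 37°C. Stimulated 10 min at 37°C, chilled and spun. Supernatant mixed 1:1 with 10 mM 4-methylumbelliferyl β-D-glucuronide (pH 4.0, 0.1% Triton X-100) 15 min at 37°C. Glycine/EDTA stop (pH 10.4); fluorescence 365/460 nm, as % of lysate total.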

The target in assay [6] is T1, mFPR1. The settings on record: cited from earlier work. This is another data set of the same source.
Assay [7] concerns human formyl peptide receptor (FPR) 1. The settings on record: cited from earlier work.
The test system of another assay is human neutrophils. To be noted: cited from earlier work.
The test system of a further assay is neutrophils from cat. The settings on record: cited from earlier work.
Another assay deals with FPRL1. The settings on record: b40: fMIVIL ref 22; b3: fMLF ref 16; cited from earlier work.
Assay [8] has as its system mouse neutrophils. To be noted: mice; cited from earlier work.
The test system of assay [9] is mFPR2. The settings on record: vs mFPR1; cited from earlier work.
In a further assay the test system is neutrophils from pig. The settings on record: cited from earlier work.
The subject of assay [10] is mFPR2. Briefly: ERK1/2 phosphorylation in mFPR2-RBL cells. Format: cell-based, mouse. To be noted: at the concentrations tested; data not shown. Put shortly:
(§2)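 Stably transfected or mock-transfected RBL-2H3 cells cultured 24 h, serum-starved 4 h, then stimulated over various time intervals. Stopped on ice in SDS-PAGE loading buffer, sonicated and boiled. Western blot with anti-phospho-ERK1/2 (1/1000), loading checked with anti-ERK1/2 (1/1000), HRP anti-rabbit secondary (1/3000). Two independent experiments.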

Assay [11] concerns neutrophils from mfpr1-deficient mice. To be noted: ex vivo; cited from earlier work.
Assay [12] deals with mouse neutrophils. Nature of the assay: Ex vivo chemotaxis. Format: cell-based. The settings on record: CD1 mice, Transwell, 30 min, 37°C. Put shortly: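 Bone marrow neutrophils from CD1 mice, purified on a Nycoprep/72% Percoll gradient after RBC lysis. Cells at 5 × 10^6 cells/ml in HBSS/0.5% BSA, prewarmed 20 min at 37°C. Agonist placed in BSA-precoated lower wells under 3 μm pore inserts, cells added on top. After 30 min at 37°C, cells in the bottom chamber were counted. Counts with ligand in both chambers were subtracted to remove chemokinesis.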

A further assay concerns neutrophils from dog. The settings on record: cited from earlier work.
Assay [13] has as its system mouse neutrophils. Nature of the assay: Superoxide production, mouse bone marrow neutrophils. Format: cell-based. In short, it runs like this:
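Isoluminol-enhanced chemiluminescence on mouse bone-marrow neutrophils at 5 × 10^6 cells/ml in HBSS with 0.5% BSA, preincubated 5 min at 37°C with isoluminol, 40 U/ml HRP and 5 μM cytochalasin B. Basal reading 5 min, then agonist at graded concentrations, read each minute for 15 min; SOD controls run in parallel. Cumulative superoxide taken as area under curve over first 5 min; two experiments in duplicate.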

Assay [14] relates to mfpr1^-/- neutrophils. Briefly: Degranulation. Format: cell-based, mouse (mfpr1^-/-). The settings on record: KO. In short, it runs like this: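 Bone marrow neutrophils from 8-10 wk mfpr1-/- mice (C57BL/6 background) and matched WT mice. Cells preincubated with 10 μM cytochalasin B in HBSS, 20 mM HEPES pH 7.4, 0.1% BSA, 15 min on ice then 15 min at 37°C. Stimulated 10 min at 37°C, then chilled. Supernatant reacted with 4-methylumbelliferyl β-D-glucuronide (pH 4.0), 15 min at 37°C. Fluorescence read at 365/460 nm. Release expressed as % of total from Triton X-100 lysate.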

The subject of assay [15] is mock-transfected RBL cells. Briefly: ERK1/2 phosphorylation in mock-transfected RBL cells. Format: cell-based, rat. The settings on record: at the concentrations tested (10 nM, 1 μM). In short, it runs like this: as §2
Assay [16] concerns mouse neutrophils. To be noted: cited from earlier work.
Assay [17] deals with T1, mFPR1. Briefly: ERK1/2 phosphorylation in mFPR1-RBL cells. Format: cell-based. To be noted: Western blot. Put shortly: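 RBL-2H3 cells stably expressing mFPR1 (G418-selected; DMEM, 20% FBS, 250 μg/ml G418), with untransfected RBL cells as control. Cultured 24 h, serum-starved 4 h, then stimulated at graded concentrations for various times. Lysed in ice-cold SDS loading buffer, sonicated, boiled. Western blot for phospho-ERK1/2, with total ERK1/2 as loading control. Two independent experiments.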

For the next assay, the system named is neutrophils from cow. The settings on record: cited from earlier work.

pEC50: −log10 of the molar value. “Also recorded” adds a separate entry of the source. Residues, ends and D or L forms follow the SMILES beside them. *: point of attachment. For = O=C*

Compound `CC[C@H](C)[C@H](NC(=O)[C@H](CCSC)NC=O)C(=O)N[C@@H](Cc1ccccc1)C(=O)N[C@@H](CC(C)C)C(=O)O` [fMIFL, N-formyl-Met-Ile-Phe-Leu] (For-MIFL-OH) had a pEC50 on mFPR1 [1] of 8.00.

Consider `CC[C@H](C)[C@H](NC(=O)[C@H](CCSC)NC=O)C(=O)N[C@H](C(=O)N[C@H](C(=O)N[C@@H](CC(C)C)C(=O)O)[C@@H](C)CC)C(C)C` [fMIVIL, N-formyl-Met-Ile-Val-Ile-Leu] (For-MIVIL-OH), for which, at mFPR1 [1], the pEC50 is 8.00.

As to `CCCCCCCCCCCCCC(=O)O[C@@H]1[C@@H](C)[C@@]2(O)[C@@H](C=C(CO)C[C@]3(O)C(=O)C(C)=C[C@@H]23)[C@@H]2C(C)(C)[C@]12OC(C)=O` [phorbol ester, phorbol myristate ester], the “superoxide production on phorbol ester stimulation, WT neutrophils” value in the assay with WT neutrophils (200 ng/ml phorbol myristate ester, WT compared with KO) is recorded as “responded similarly”. The “superoxide production on phorbol ester stimulation, mfpr1-/- neutrophils” value with mfpr1^-/- neutrophils [2] (200 ng/ml phorbol myristate ester, KO compared with WT) is given as “responded similarly”.

As for N-formyl-Met-Leu-Phe [fMLF], the “agonist concentration required for calcium mobilization” value on mFPR1 [3] was at least 100 nM. The “Ca2+ mobilization at 10 nM” value in the assay with mouse neutrophils [4] (10 nM, FLIPR dye) is reported as “but not fMLF”. The “lowest concentration with evident Ca2+ mobilization” value in the assay with mouse neutrophils [4] (not evident below 100 nM) is listed as at least 100 nM. In the assay on mouse neutrophils [5] (10 μM (maximal concentration used), WT neutrophils), the “β-glucuronidase release, percent of cell-associated enzyme” value came out at 5%. The “β-glucuronidase release relative to maximal release by fMIVIL and fMIFL” value in the assay with mouse neutrophils [5] (10 μM fMLF) is “about one-half”. Besides, in the assay on mouse neutrophils [5] (WT neutrophils, not significant below 1 μM), the “lowest concentration with significant β-glucuronidase release” value is at least 1 µM. For the same compound, at mFPR1 [6], the “ERK1/2 phosphorylation at 50 nM” value is given as “but not fMLF”. The “superoxide production, WT neutrophils” value in the assay on WT neutrophils (C57BL/6 WT) is given as “less potent”. The “agonist activity at human FPR1” value in [7] is recorded as “potent agonist”. The “ERK1/2 phosphorylation in human neutrophils” value in the assay on human neutrophils is reported as “rapid phosphorylation of the MAPKs ERK1/2”. Further, in the assay on human neutrophils (human neutrophils), the “concentration inducing bactericidal functions in human neutrophils” value was “nanomolar concentrations”. Moreover, in the assay on neutrophils from cat, the “response of cat neutrophils” value was “do not respond”. In the assay with FPRL1, the “affinity/response at FPRL1” value was “low affinities; also recorded: low-affinity receptor for fMLF”. Moreover, the “superoxide production, mfpr1-/- neutrophils” value in the assay with mfpr1^-/- neutrophils [2] (mfpr1^-/-) was “very little superoxide was generated”. In addition, the “fMLF concentration required for degranulation and superoxide production” value in the assay on mouse neutrophils [8] was 5 to 10 µM. Further, the “response of mFPR2 to fMLF” value in the assay on mFPR2 [9] was “responds even more weakly”. Also, the “response of pig neutrophils” value in the assay with neutrophils from pig is “do not respond”. For the same compound, the “ERK1/2 phosphorylation in mFPR2-RBL cells” value with mFPR2 [10] is “none of the peptides was able to induce detectable phosphorylation”. Moreover, the “concentration inducing Ca2+ flux” value on mFPR1 [1] (mFPR1-RBL) is on record as “above 1 μM”. In addition, the “responsiveness of mfpr1-deficient neutrophils to fMLF” value in assay [11] was “decreased responsiveness”. Besides, the “neutrophil migration at 100 nM” value with mouse neutrophils [12] is “did not stimulate significant neutrophil migration”. Also, in the assay on neutrophils from dog, the “response of dog neutrophils” value is “do not respond”. Besides, the “superoxide production at 5 μM relative to fMIVIL and fMIFL” value in the assay with mouse neutrophils [13] (5 μM) is recorded as “about one-half”. The “threshold concentration for superoxide generation” value in the assay on mouse neutrophils [13] (isoluminol chemiluminescence, 37°C) is on record as “above 1 μM”. Also, in the assay on mfpr1^-/- neutrophils [14] (100 nM), the “β-glucuronidase release at 100 nM, mfpr1-/- neutrophils” value is on record as “none of the three peptides was able to induce β-glucuronidase release”. Also, the “β-glucuronidase release above 1 μM, mfpr1-/- neutrophils” value with mfpr1^-/- neutrophils [14] (peptide concentrations above 1 μM) is “only a small amount of enzyme was released”. Further, the “ERK1/2 phosphorylation in mock-transfected RBL cells” value in [15] was “none of the peptides was able to induce detectable phosphorylation”. Further, the “potency loss on mouse neutrophils vs human neutrophils” value with mouse neutrophils [16] (less potent for mouse than for human neutrophils) was 100 -fold. For the same compound, in the assay with mouse neutrophils [16] (mouse neutrophils, ref 17 (ref 17, 20)), the “concentration required for mouse neutrophil activation” value was “requiring micromolar concentrations for cell activation; also recorded: requires micromolar concentrations; also recorded: micromolar concentration range”. Moreover, the “ERK1/2 phosphorylation at 10 nM” value on mFPR1 [17] (10 nM) is on record as “but not at 10 nM”. The “ERK1/2 phosphorylation at 1 μM” value on mFPR1 [17] (1 μM) is “could induce ERK1/2 phosphorylation”. Also, in the assay with neutrophils from cow, the “response of cow neutrophils” value is “do not respond”.

With Superoxide dismutase, the “effect on detection of superoxide” value in the assay with mouse neutrophils [13] (SOD, 250 units, added 10 min before stimulation with 1 μM peptide) was “effectively inhibited the detection of superoxide”.
